Assay results: ChEMBL document CHEMBL4390654, “Microwave-assisted solid-phase synthesis of antisense acpP peptide nucleic acid-peptide conjugates active against colistin- and tigecycline-resistant E. coli and K. pneumoniae” (Eur J Med Chem, 2019)
Peptide text beside a SMILES is read from it. * marks the point of attachment. X3 = CC[C@H](C)[C@@H](C(=O)*)N(C(=O)[C@H](CCCNC(=N)N)NC(=O)CCCCCNC(=O)[C@@H](N)CCCNC(=N)N)C(=O)[C@H](CCCNC(=N)N)NC(=O)CCCCCNC(=O)[C@@H](N)CCCNC(=N)N

Assays:
Escherichia coli [1] = test: Antibacterial activity against Escherichia coli ATCC 25922 assessed as reduction in microbial growth incubated for 20 hrs; format: functional
Summary of the method: (§1)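 Broth microdilution MIC (modified Hancock protocol) in non-binding polystyrene plates. Inoculum ~2 × 10^5 CFU/mL in Mueller-Hinton broth with Mg²⁺ and Ca²⁺ at 4 mg/L each. Compounds dissolved in water, diluted in 0.01% acetic acid/0.2% BSA (final), added as 10× stocks. Covered plates incubated 20 h at 35 °C (± 2 °C) with 220 rpm circular shaking before MIC read.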

Escherichia coli [2] = test: Antibacterial activity against Escherichia coli lacking a functional SbmA assessed as reduction in microbial growth incubated for 20 hrs
Summary of the method: (§2)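 Broth microdilution MIC after a modified Hancock protocol for cationic peptides, in non-binding polystyrene plates. Inoculum ~2 × 10^5 CFU/mL in Mueller-Hinton broth with Mg²⁺ and Ca²⁺ at 4 mg/L each. Compounds dissolved in water, diluted in 0.01% acetic acid, 0.2% BSA (final), added as 10× aliquots. Covered plates incubated 20 h at 35 °C (± 2 °C) with shaking at 220 rpm. MIC read as lowest inhibiting concentration.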

Klebsiella pneumoniae [3] = test: Antibacterial activity against Klebsiella pneumoniae ATCC 13883 assessed as reduction in microbial growth incubated for 20 hrs; format: functional; summary of the method: as §2
Pseudomonas aeruginosa [4] = test: Antibacterial activity against Pseudomonas aeruginosa PAO1 assessed as reduction in microbial growth incubated for 20 hrs; format: functional; summary of the method: as §2
Acinetobacter baumannii [5] = test: Antibacterial activity against Acinetobacter baumannii ATCC 19606 assessed as reduction in microbial growth incubated for 20 hrs; format: functional; summary of the method: as §2
Staphylococcus aureus = test: Antibacterial activity against Staphylococcus aureus ATCC 29213 assessed as reduction in microbial growth incubated for 20 hrs; format: functional; summary of the method: as §2
Escherichia coli [6] = test: Antibacterial activity against multi-drug resistant Escherichia coli NMI 3548/14 assessed as reduction in microbial growth incubated for 20 hrs; format: functional; summary of the method: as §1
Escherichia coli [7] = test: Antibacterial activity against multi-drug resistant Escherichia coli NMI 3898/15 assessed as reduction in microbial growth incubated for 20 hrs; format: functional; summary of the method: as §1
Klebsiella pneumoniae [8] = test: Antibacterial activity against multi-drug resistant Klebsiella pneumoniae NMI 2697/14 assessed as reduction in microbial growth incubated for 20 hrs; format: functional; summary of the method: as §1
Klebsiella pneumoniae [9] = test: Antibacterial activity against multi-drug resistant Klebsiella pneumoniae NMI 3081/09 assessed as reduction in microbial growth incubated for 20 hrs; format: functional; summary of the method: as §1
[10] = Hemolytic activity against RBC (unknown origin) at 100 uM; format: ADME, cell-based, Erythrocyte; settings: red blood cells (erythrocytes); read-out: Activity
[11] = Ratio of MIC for Escherichia coli lacking functional SbmA to MIC for Escherichia coli ATCC 25922
Pseudomonas aeruginosa [12] = test: Antibacterial activity against Pseudomonas aeruginosa ATCC 27853 assessed as reduction in microbial growth incubated for 20 hrs; format: functional; summary of the method: as §2
Pseudomonas aeruginosa [13] = test: Antibacterial activity against multi-drug resistant Pseudomonas aeruginosa NMI 506/17 assessed as reduction in microbial growth incubated for 20 hrs; format: functional; summary of the method: as §1
Acinetobacter baumannii [14] = test: Antibacterial activity against Acinetobacter baumannii NMI 3658/17 assessed as reduction in microbial growth incubated 20 hrs; format: functional; summary of the method: as §2
[15] = ATCC 19606 = CIP 70.34 = JCM 6841, 20 h

## CC[C@@H](C)[C@@H](NC(=O)[C@H]1CCCN1C(=O)[C@@H](CCCNC(=N)N)NC(=O)[C@H]1CCCN1C(=O)[C@@H](Cc1cnc[nH]1)NC(=O)[C@@H](CO)NC(=O)[C@H](NC(=O)[C@H]1CCCN1C(=O)[C@@H](CCCNC(=N)N)NC(=O)[C@H]1CCCN1C(=O)[C@@H](CO)NC(=O)[C@@H](Cc1ccc(O)cc1)NC(=O)[C@H]1CCCN1C(=O)[C@@H](CCCNC(=N)N)NC(=O)[C@H]1CCCN1C(=O)[C@@H](CCCNC(=N)N)NC(=O)CCCCCNC(=O)[C@H](N)CCCNC(=N)N)[C@H](C)O)C(=O)N[C@H](CCCNC(=N)N)C(=O)N[C@@H](C(=O)N[C@H](CS)C(=O)N[C@@H](C(=O)N[C@H](CS)C(=O)N[C@H](C)C(=O)N[C@@H](C(=O)N[C@H](C)C(=O)N[C@H](CS)C(=O)N[C@@H](C(=O)N[C@@H](CS)C(=O)N[C@@H](C(N)=O)[C@H](C)O)[C@H](C)O)[C@H](C)O)[C@H](C)O)C(C)C
Escherichia coli [1]; ATCC 25922, 20 h
  MIC: > 64 µg/mL
Escherichia coli [2]
  MIC: > 64 µg/mL
Klebsiella pneumoniae [3]; ATCC 13883, 20 h
  MIC: 8 to 16 µg/mL
Pseudomonas aeruginosa [4]; PAO1, 20 h
  MIC: > 64 µg/mL
Acinetobacter baumannii [5]; [15]
  MIC: > 64 µg/mL
Staphylococcus aureus; ATCC 29213, 20 h
  MIC: > 64 µg/mL
Escherichia coli [6]; NMI 3548/14, 20 h
  MIC: 64 µg/mL
Escherichia coli [7]; NMI 3898/15, 20 h
  MIC: > 64 µg/mL
Klebsiella pneumoniae [8]; NMI 2697/14, 20 h
  MIC: > 64 µg/mL
Klebsiella pneumoniae [9]; NMI 3081/09, 20 h
  MIC: > 64 µg/mL
[10]
  hemolysis at 100 µM: < 1%
[11]
  Ratio: > 16

## COLISTIN
Escherichia coli [1]
  MIC: 0.125 to 0.5 µg/mL
Escherichia coli [2]
  MIC: 0.5 µg/mL
Klebsiella pneumoniae [3]
  MIC: 2 to 4 µg/mL
Pseudomonas aeruginosa [4]
  MIC: 0.5 µg/mL
Pseudomonas aeruginosa [12]
  MIC: 0.25 µg/mL
Acinetobacter baumannii [5]; ATCC 19606 = CIP 70.34 = JCM 6841
  MIC: 0.25 µg/mL
Staphylococcus aureus
  MIC: > 16 µg/mL
Escherichia coli [6]
  MIC: 4 µg/mL
Escherichia coli [7]
  MIC: 2 to 4 µg/mL
Klebsiella pneumoniae [8]
  MIC: > 16 µg/mL
Klebsiella pneumoniae [9]
  MIC: 0.25 to 1 µg/mL
Pseudomonas aeruginosa [13]
  MIC: > 16 µg/mL
Acinetobacter baumannii [14]
  MIC: > 16 µg/mL

## CC[C@H](C)[C@H](NC(=O)[C@H](CCCCN)NC(=O)[C@H]([C@@H](C)CC)N(C(=O)[C@H](CCCNC(=N)N)NC(=O)CCCCCNC(=O)[C@@H](N)CCCNC(=N)N)C(=O)[C@H](CCCNC(=N)N)NC(=O)CCCCCNC(=O)[C@@H](N)CCCNC(=N)N)C(=O)N[C@@H](CC(C)C)C(=O)N[C@@H](Cc1ccccc1)C(=O)N[C@@H](CCC(N)=O)C(=O)N[C@@H](CC(N)=O)C(=O)N[C@@H](CCCNC(=N)N)C(=O)N[C@@H](CCCNC(=N)N)C(=O)N[C@@H](CCSC)C(=O)N[C@@H](CCCCN)C(=O)N[C@@H](Cc1c[nH]c2ccccc12)C(=O)N[C@@H](CCCCN)C(=O)N[C@@H](CCCCN)C(=O)N[C@@H](CSC1CC(=O)N(CCC(=O)NCCOCCOC(=O)N[C@@H](CS)C(=O)N[C@H](C(=O)N[C@@H](CS)C(=O)N[C@@H](C)C(=O)N[C@H](C(=O)N[C@@H](C)C(=O)N[C@@H](CS)C(=O)N[C@H](C(=O)N[C@@H](CS)C(=O)N[C@H](C(N)=O)[C@@H](C)O)[C@@H](C)O)[C@@H](C)O)[C@@H](C)O)C1=O)C(N)=O (some centres not stated)
Escherichia coli [1]; ATCC 25922, 20 h
  MIC: 8 µg/mL
Escherichia coli [2]
  MIC: 8 to 16 µg/mL
Klebsiella pneumoniae [3]; ATCC 13883, 20 h
  MIC: 2 to 4 µg/mL
Pseudomonas aeruginosa [4]; PAO1, 20 h
  MIC: 32 to 64 µg/mL
Acinetobacter baumannii [5]; [15]
  MIC: 16 µg/mL
Staphylococcus aureus; ATCC 29213, 20 h
  MIC: > 64 µg/mL
Escherichia coli [6]; NMI 3548/14, 20 h
  MIC: 16 to 32 µg/mL
Escherichia coli [7]; NMI 3898/15, 20 h
  MIC: 32 to 64 µg/mL
Klebsiella pneumoniae [8]; NMI 2697/14, 20 h
  MIC: > 64 µg/mL
Klebsiella pneumoniae [9]; NMI 3081/09, 20 h
  MIC: > 64 µg/mL
[10]
  hemolysis at 100 µM: < 1%

## CC[C@H](C)[C@H](NC(=O)[C@H](CCCCN)NC(=O)[C@H]([C@@H](C)CC)N(C(=O)[C@H](CCCNC(=N)N)NC(=O)CCCCCNC(=O)[C@@H](N)CCCNC(=N)N)C(=O)[C@H](CCCNC(=N)N)NC(=O)CCCCCNC(=O)[C@@H](N)CCCNC(=N)N)C(=O)N[C@@H](CC(C)C)C(=O)N[C@@H](Cc1ccccc1)C(=O)N[C@@H](CCC(N)=O)C(=O)N[C@@H](CC(N)=O)C(=O)N[C@@H](CCCNC(=N)N)C(=O)N[C@@H](CCCNC(=N)N)C(=O)N[C@@H](CCSC)C(=O)N[C@@H](CCCCN)C(=O)N[C@@H](Cc1c[nH]c2ccccc12)C(=O)N[C@@H](CCCCN)C(=O)N[C@@H](CCCCN)C(=O)N[C@@H](CS)C(=O)N[C@H](C(=O)N[C@@H](CS)C(=O)N[C@@H](C)C(=O)N[C@H](C(=O)N[C@@H](C)C(=O)N[C@@H](CS)C(=O)N[C@H](C(=O)N[C@@H](CS)C(=O)N[C@H](C(N)=O)[C@@H](C)O)[C@@H](C)O)[C@@H](C)O)[C@@H](C)O (X3-KILFQNRRMKWKKCTCATACTCT-NH2)
Escherichia coli [1]; ATCC 25922, 20 h
  MIC: 16 µg/mL
Escherichia coli [2]
  MIC: 16 µg/mL
Klebsiella pneumoniae [3]; ATCC 13883, 20 h
  MIC: 8 µg/mL
Pseudomonas aeruginosa [4]; PAO1, 20 h
  MIC: 32 µg/mL
Acinetobacter baumannii [5]; [15]
  MIC: 16 µg/mL
Staphylococcus aureus; ATCC 29213, 20 h
  MIC: > 64 µg/mL
Escherichia coli [6]; NMI 3548/14, 20 h
  MIC: 32 µg/mL
Escherichia coli [7]; NMI 3898/15, 20 h
  MIC: ≥ 64 µg/mL
Klebsiella pneumoniae [8]; NMI 2697/14, 20 h
  MIC: > 64 µg/mL
Klebsiella pneumoniae [9]; NMI 3081/09, 20 h
  MIC: > 64 µg/mL
[10]
  hemolysis at 100 µM: < 1%
